Source: article PMC6203112 (International Journal of Chronic Obstructive Pulmonary …, 2018)

What was measured:
[1] = Study 1 Part 1: single ascending dose PK via SDDPI; type: in vivo; settings: human, plasma, inhaled
Summary of the method: (§1)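 Blood was collected in lithium heparin, chilled on ice, and centrifuged at 2,000 ×g for 15 min at ~4°C. Plasma was stabilised with 1 M citric acid (100 µL per 1 mL plasma) and stored at ≤−65°C. After solid-phase extraction, samples were assayed by validated LC-MS/MS with heated electrospray and a deuterated internal standard (LLOQ 10 pg/mL). PK parameters were derived non-compartmentally.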

[2] = Study 1 Part 2: repeat ascending dose; type: in vivo, human; settings: SDDPI; for CL/F / Racc / AUC(0-t): geometric mean (% CV); for AUC(0-t) / Tmax: human, plasma, inhaled; for AUC(0-t): AUC0–24 h; for Tmax: median (range)
Summary of the method: as §1

[3] = Study 1 Part 2: adverse events after multiple OD doses via SDDPI; type: in vivo, human
Summary of the method: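 In Study 1 Part 2, healthy men were randomized to five parallel, dose-escalating cohorts. Each received test compound (100–1,600 µg) or matching placebo once daily for 7 days via a capsule-based single-dose dry-powder inhaler. AEs and investigator-assessed relation to study medication were recorded. Results are number (%) of subjects in the safety population (randomized, at least one dose).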

[4] = Study 2 Part 1: adverse events after single doses via MDDPI; type: in vivo, human
Summary of the method: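 Study 2 Part 1 was a three-period single ascending dose design in healthy men and women, with four randomized treatment sequences. At each visit, test compound (2,400, 4,000, 4,800 µg) or placebo was inhaled via a reservoir multi-dose dry-powder inhaler, with the dose rising each visit. AEs and investigator-judged relation to study drug were recorded, reported as number (%) of the safety population.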

[5] = rats and ferrets, intratracheal administration at doses compatible with those used in humans; cited from earlier work
[6] = test system: human bronchial epithelial cells; settings: alone and in combination with low-dose corticosteroids; cited from earlier work
[7] = human liver; cited from earlier work

## CS(=O)(=O)Nc1ccc(C(=O)O[C@@H](Cc2c(Cl)c[n+]([O-])cc2Cl)c2ccc(OC(F)F)c(OCC3CC3)c2)cc1OCC1CC1 [CHF6001]
[1]
  half-life: 1800 to 2700 min
[1]; 20 ug
  AUC(0-t): 0.0316 ng·h/mL
  Cmax: 0.0189 ng/mL
  half-life: 336 min
[1]; 100 ug
  AUC(0-t): 1.48 ng·h/mL
  Cmax: 0.0638 ng/mL
  half-life: 1690 min
[1]; 200 ug
  AUC(0-t): 2.78 ng·h/mL
  Cmax: 0.14 ng/mL
  half-life: 1810 min
[1]; 400 ug
  AUC(0-t): 5.38 ng·h/mL
  Cmax: 0.195 ng/mL
  half-life: 2720 min
[1]; 800 ug
  AUC(0-t): 10.6 ng·h/mL
  Cmax: 0.432 ng/mL
  half-life: 1580 min
[1]; 1600 µg
  AUC(0-t): 18 ng·h/mL
  Cmax: 0.73 ng/mL
  half-life: 1640 min
[1]; 2000 µg
  AUC(0-t): 25.6 ng·h/mL
  Cmax: 0.983 ng/mL
  half-life: 2240 min
[2]; 100 µg OD, Day 7, N=7
  CL/F: 723 (41.1) mL/min
  Racc: 2.89 (16.6)
[2]; 300 µg OD, Day 7, N=8
  CL/F: 860 (44.7) mL/min
  Racc: 2.49 (31.8)
[2]; 600 µg OD, Day 7, N=9
  CL/F: 956 (28.2) mL/min
  Racc: 2.47 (20.2)
[2]; 1,200 µg OD, Day 7, N=9
  CL/F: 772 (26.6) mL/min
  Racc: 2.74 (28.2)
[2]; 1,600 µg OD, Day 7, N=6
  CL/F: 910 (17.0) mL/min
  Racc: 2.75 (16.5)
[2]; 100 ug, 100 µg OD, Day 1, N=7
  AUC(0-t): 0.796 ng·h/mL
  Tmax: 1.5 h
[2]; 100 ug, 100 µg OD, Day 7, N=7
  AUC(0-t): 2.3 ng·h/mL
  Tmax: 1 h
[2]; 300 ug, 300 µg OD, Day 1, N=8
  AUC(0-t): 2.34 ng·h/mL
  Tmax: 2 h
[2]; 300 ug, 300 µg OD, Day 7, N=8
  AUC(0-t): 5.82 ng·h/mL
  Tmax: 1 h
[2]; 600 ug, 600 µg OD, Day 1, N=9
  AUC(0-t): 4.24 ng·h/mL
  Tmax: 1.5 h
[2]; 600 ug, 600 µg OD, Day 7, N=9
  AUC(0-t): 10.5 ng·h/mL
  Tmax: 2 h
[3]; 100 µg OD 7 days, N=8
  AE considered related to study medication: 0 Number (%) of subjects
  AE leading to death: 0 Number (%) of subjects
  AE leading to withdrawal: 0 Number (%) of subjects
  At least one AE: 3 (37.5) Number (%) of subjects
  At least one SAE: 0 Number (%) of subjects
  Back pain (AE): 0 Number (%) of subjects
  Diarrhea (AE considered related to study medication): 0 Number (%) of subjects
  Flatulence (AE considered related to study medication): 0 Number (%) of subjects
  Headache (AE considered related to study medication): 0 Number (%) of subjects
  Headache (AE): 0 Number (%) of subjects
  Nausea (AE considered related to study medication): 0 Number (%) of subjects
  Parosmia (AE considered related to study medication): 0 Number (%) of subjects
  Severe AE: 0 Number (%) of subjects
[3]; 300 µg OD 7 days, N=8
  AE considered related to study medication: 0 Number (%) of subjects
  AE leading to death: 0 Number (%) of subjects
  AE leading to withdrawal: 0 Number (%) of subjects
  At least one AE: 2 (25.0) Number (%) of subjects
  At least one SAE: 0 Number (%) of subjects
  Back pain (AE): 0 Number (%) of subjects
  Diarrhea (AE considered related to study medication): 0 Number (%) of subjects
  Flatulence (AE considered related to study medication): 0 Number (%) of subjects
  Headache (AE considered related to study medication): 0 Number (%) of subjects
  Headache (AE): 0 Number (%) of subjects
  Nausea (AE considered related to study medication): 0 Number (%) of subjects
  Parosmia (AE considered related to study medication): 0 Number (%) of subjects
  Severe AE: 0 Number (%) of subjects
[3]; 600 µg OD 7 days, N=9
  AE considered related to study medication: 0 Number (%) of subjects
  AE leading to death: 0 Number (%) of subjects
  AE leading to withdrawal: 0 Number (%) of subjects
  At least one AE: 5 (55.6) Number (%) of subjects
  At least one SAE: 0 Number (%) of subjects
  Back pain (AE): 0 Number (%) of subjects
  Diarrhea (AE considered related to study medication): 0 Number (%) of subjects
  Flatulence (AE considered related to study medication): 0 Number (%) of subjects
  Headache (AE considered related to study medication): 0 Number (%) of subjects
  Headache (AE): 2 (22.2) Number (%) of subjects
  Nausea (AE considered related to study medication): 0 Number (%) of subjects
  Parosmia (AE considered related to study medication): 0 Number (%) of subjects
  Severe AE: 0 Number (%) of subjects
[3]; 1,200 µg OD 7 days, N=9
  AE considered related to study medication: 0 Number (%) of subjects
  AE leading to death: 0 Number (%) of subjects
  AE leading to withdrawal: 0 Number (%) of subjects
  At least one AE: 2 (22.2) Number (%) of subjects
  At least one SAE: 0 Number (%) of subjects
  Back pain (AE): 0 Number (%) of subjects
  Diarrhea (AE considered related to study medication): 0 Number (%) of subjects
  Flatulence (AE considered related to study medication): 0 Number (%) of subjects
  Headache (AE considered related to study medication): 0 Number (%) of subjects
  Headache (AE): 0 Number (%) of subjects
  Nausea (AE considered related to study medication): 0 Number (%) of subjects
  Parosmia (AE considered related to study medication): 0 Number (%) of subjects
  Severe AE: 0 Number (%) of subjects
[3]; 1,600 µg OD 7 days, N=7
  AE considered related to study medication: 0 Number (%) of subjects
  AE leading to death: 0 Number (%) of subjects
  AE leading to withdrawal: 0 Number (%) of subjects
  At least one AE: 3 (42.9) Number (%) of subjects
  At least one SAE: 0 Number (%) of subjects
  Back pain (AE): 0 Number (%) of subjects
  Diarrhea (AE considered related to study medication): 0 Number (%) of subjects
  Flatulence (AE considered related to study medication): 0 Number (%) of subjects
  Headache (AE considered related to study medication): 0 Number (%) of subjects
  Headache (AE): 0 Number (%) of subjects
  Nausea (AE considered related to study medication): 0 Number (%) of subjects
  Parosmia (AE considered related to study medication): 0 Number (%) of subjects
  Severe AE: 0 Number (%) of subjects
[4]; single dose 2,400 µg, N=9
  AE considered related to study medication: 1 (11.1) Number (%) of subjects
  AE leading to death: 0 Number (%) of subjects
  AE leading to withdrawal: 1 (11.1) Number (%) of subjects
  At least one AE: 3 (33.3) Number (%) of subjects
  At least one SAE: 0 Number (%) of subjects
  Severe AE: 1 (11.1) Number (%) of subjects
[4]; single dose 4,000 µg, N=8
  AE considered related to study medication: 1 (12.5) Number (%) of subjects
  AE leading to death: 0 Number (%) of subjects
  AE leading to withdrawal: 0 Number (%) of subjects
  At least one AE: 1 (12.5) Number (%) of subjects
  At least one SAE: 0 Number (%) of subjects
  Severe AE: 0 Number (%) of subjects
[4]; single dose 4,800 µg, N=8
  AE considered related to study medication: 0 Number (%) of subjects
  AE leading to death: 0 Number (%) of subjects
  AE leading to withdrawal: 0 Number (%) of subjects
  At least one AE: 1 (12.5) Number (%) of subjects
  At least one SAE: 0 Number (%) of subjects
  Severe AE: 0 Number (%) of subjects
[5]
  emesis or nausea: no evidence of emesis or nausea
[6]
  cytokine levels after rhinovirus challenge: reduced the levels of a range of cytokines in a concentration-dependent manner
[7]
  metabolic stability: metabolically stable
